This note sets out measurements from ChEMBL document CHEMBL1275433 (Antimicrob Agents Chemother, 2008).

Molecules are shown by their SMILES. pIC50: −log10 of the molar value. In brackets after ≈: the same amount, converted by molar mass. Activity calls are given as the source filed them. The calls are words filed in the database; no cut-off is given here. Bounds are passed on as bounds.

Assay [1] can be described thus: Inhibition of Mycobacterium tuberculosis DNA gyrase GyrB/GyrA A83S, S84A and I85V mutant. In a few lines:
(§1)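 Enzyme unit: protein needed for 50% supercoiling of 0.4 μg relaxed pBR322 DNA in 1 h at 37°C. Wild-type and mutant enzymes assayed in parallel on the same day under identical conditions. Repeated two to four times; representative values reported.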

Assay [2] in a line: Inhibition of Mycobacterium tuberculosis DNA gyrase GyrA A83S mutant/GyrB R447K mutant gene. In short, it runs like this: as §1
Assay [3] can be described thus: Inhibition of Mycobacterium tuberculosis DNA gyrase GyrB/GyrA A83S mutant. In a few lines: as §1
Assay [4] in a line: Inhibition of Mycobacterium tuberculosis DNA gyrase GyrB/GyrA M74I mutant. In short, it runs like this: as §1
A short description of assay [5]: Inhibition of Mycobacterium tuberculosis DNA gyrase GyrB/GyrA M74I and A83S mutant. In a few lines:
as §1

The nature of assay [6]: Inhibition of Mycobacterium tuberculosis DNA gyrase GyrA M74I and A83S mutant/GyrB R447K mutant gene. In a few lines:
as §1

Assay [7] is described as follows: Inhibition of Mycobacterium tuberculosis DNA gyrase GyrA/GyrB R447K mutant gene. In short, it runs like this:
as §1

A short description of assay [8]: Inhibition of Mycobacterium tuberculosis DNA gyrase GyrB/GyrA S69V, A71G, E72D, T73V, M74I, N76K, A83S, S84A, I85V, F96W and P101M mutant. In short, it runs like this:
as §1

Assay [9] in a line: Inhibition of Mycobacterium tuberculosis DNA gyrase GyrB/GyrA A83S, S84A, I85V, F96W and P101M mutant. In a few lines: as §1
Assay [10] in a line: Inhibition of Mycobacterium tuberculosis DNA gyrase GyrA/GyrB N464S mutant gene. In short, it runs like this: as §1
The subject of assay [11] is Mycobacterium tuberculosis.
In assay [12] the test system is Mycobacterium tuberculosis. This is another data set of the same source.
For assay [13], the system named is Mycobacterium tuberculosis. The source holds these as a separate data set.
The subject of assay [14] is Mycobacterium tuberculosis. This is another data set of the same source.
The test system of assay [15] is Mycobacterium tuberculosis. This is another data set of the same source.
For assay [16], the system named is Mycobacterium tuberculosis. The source holds these as a separate data set.
Assay [17] relates to Mycobacterium tuberculosis. This is another data set of the same source.
The test system of assay [18] is Mycobacterium tuberculosis. The source holds these as a separate data set.
Assay [19] deals with Mycobacterium tuberculosis. This is another data set of the same source.
Assay [20] has as its system Mycobacterium tuberculosis. This is another data set of the same source.
The subject of assay [21] is Mycobacterium tuberculosis. Kind of assay: Antimicrobial activity against Mycobacterium tuberculosis harboring DNA gyrase GyrB QRDR. The assay is classed as functional, organism-based.
The subject of assay [22] is Mycobacterium tuberculosis. Kind of assay: Antimicrobial activity against Mycobacterium tuberculosis harboring DNA gyrase GyrA QRDR. The assay is classed as functional, organism-based.

In the case of `CCn1cc(C(=O)O)c(=O)c2cc(F)c(N3CCNCC3)nc21` [ENOXACIN], the pIC50 in [1] was 4.96; in assay [2], 4.72; in assay [3] it was 4.80; in assay [4] it was under 3.80; in assay [5] it was 5.05; in assay [6], 4.80. Also, the pIC50 is 4.64 in [7] and 4.80 in [9]. In addition, the IC50 result in assay [8] was “Not Active”.

Take `COc1c(N2C[C@@H]3CCCN[C@@H]3C2)c(F)cc2c(=O)c(C(=O)O)cn(C3CC3)c12` [MOXIFLOXACIN]: the negative-log IC50 (pIC50) was 5.15 in [10], 6.00 in assay [5], 5.70 in assay [6] and 6.00 in assay [7]. Also, the CC25 in assay [11] was 2.5 µM; in assay [12], 0.5 µM; in assay [13] it was 1 µM; in assay [14], 0.5 µM; in [15] it was 0.5 µM; in assay [17], 3.5 µM. In addition, the CC25 in assay [19] was 1 µM. Also, the CC25 result in [16], in [18] and in assay [20] was “inactive” throughout. Moreover, in assay [8], the 50% inhibitory concentration (IC50) entry is given as “Not Active”.

On to `CCn1cc(C(=O)O)c(=O)c2ccc(C)nc21` [NALIDIXIC ACID], for which the pIC50 in assay [10] was 2.39; in assay [1] it was 2.55; in [2], 3.07; in assay [3], 3.02; in [4], 2.46; in [5], 3.07. For the same compound, the pIC50 in assay [6] is 3.28; in [7], 2.97; in assay [9], 2.97. Besides, the half-maximal inhibitory concentration (IC50) entry in assay [8] is “Not Active”.

`CC1COc2c(N3CCN(C)CC3)c(F)cc3c(=O)c(C(=O)O)cn1c23` (configuration not stated) [OFLOXACIN]: the negative-log IC50 (pIC50) in assay [10] was 4.70; in assay [1] it was 5.10; in assay [2], 5.40; in assay [3] it was 5.15; in [4], 4.60; in [5], 5.52. The pIC50 is 4.96 in assay [6], 5.15 in assay [7] and 5.15 in assay [9]. Further, the IC50 in assay [21] was 10 µg/mL (≈ 27.7 µM); in [8] it was “Not Active”; in assay [22], 10 µg/mL (≈ 27.7 µM). Also, the MIC50 in assay [21] and in assay [22] was 1 µg/mL (≈ 2.77 µM) each time. Also, the CC25 in [12] amounted to 0.5 µM; in [13] it was 3 µM; in assay [14], 1.5 µM; in assay [15], 1.5 µM; in assay [17], 14 µM; in assay [19], 3 µM. The CC25 entry in assay [16], in assay [18] and in assay [20] was “inactive” throughout.
